Only some compounds are listed: those with a hit (about 2.3% of all), similar ones and a draw of the others.
TRPC4 block: inhibitors of mouse TRPC4 channel, primary screen, Fluo4 calcium, HEK293 TRPC4beta/mu-opioid cells; DAMGO-evoked Fluo4 calcium flux; stronger effect = lower value; B-score at 10 µM; AID 2247, 2010; 300,000 compounds, 0.39% hits; Short transient receptor potential channel 4 (Mus musculus), Q9QUQ5;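 active = B-score over 3 SD under the library average, no early fluorescence shift, positive overall ratio signal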
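Material: HEK293 cells with stable TRPC4beta plus mu-opioid receptor expression / Probe or stimulus: DAMGO in two steps, submaximal then maximal / Compound: single concentration per test compound / Technique: kinetic Fluo4 fluorescence imaging of calcium influx / Read-out: per-well B score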
TRPC4 potent: positive allosteric modulators of TRPC4, primary screen, cell-based, mouse TRPC4beta, HEK293 mu-opioid, Fluo-4 calcium; Short transient receptor potential channel 4 (Mus musculus), Q9QUQ5; DAMGO EC20, Fluo-4 Ca2+ flux; stronger effect = higher value; B-score at 10 µM; 310,000 compounds, 0.42% hits; AID 2227, 2009;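 active = B-score of calcium response area above 5 SD of library B-scores, with initial fluorescence ratio within 5 SD of library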
TRPC4 agonist: activators of mouse TRPC4 channel, primary screen, Fluo4 calcium, HEK293 TRPC4beta/mu-opioid cells; Short transient receptor potential channel 4 (Mus musculus), Q9QUQ5; Fluo4 calcium fluorescence; stronger effect = higher value; B-score at 10 µM; 310,000 compounds, 0.49% hits;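 active = B-score above 5 SD of library B-scores, and initial fluorescence ratio not above library mean plus 5 SD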;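 also: positive B-score marks a calcium rise read as TRPC4 activation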
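Material: HEK293 stable line with TRPC4beta plus mu-opioid receptor; technique: Fluo4 calcium-sensitive dye fluorescence, kinetic, 1 Hz baseline; timing: Fluo4 dye loading 45 min at room temperature, 110 s recording; controls: assay buffer as low control, maximal DAMGO as high control; read-out: integrated baseline-normalised fluorescence ratio, converted to per-well B score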
TRPC6 inh: mouse TRPC6 channel inhibitors, primary screen, cell-based, HEK293, membrane potential dye; ACh-evoked depolarization; stronger effect = lower value; Short transient receptor potential channel 6 (Mus musculus), Q61143; B-score at 10 µM; 310,000 compounds, 1.1% hits; AID 2553, 2010;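 active = B-score under library mean minus 3 SD, initial fluorescence not abnormally high, positive integrated signal ratio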;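 also: B-score derived from integrated fluorescence ratio over the kinetic read; more negative B-score means stronger inhibition of depolarization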
Target sequence (Q61143 whole entry, looked up): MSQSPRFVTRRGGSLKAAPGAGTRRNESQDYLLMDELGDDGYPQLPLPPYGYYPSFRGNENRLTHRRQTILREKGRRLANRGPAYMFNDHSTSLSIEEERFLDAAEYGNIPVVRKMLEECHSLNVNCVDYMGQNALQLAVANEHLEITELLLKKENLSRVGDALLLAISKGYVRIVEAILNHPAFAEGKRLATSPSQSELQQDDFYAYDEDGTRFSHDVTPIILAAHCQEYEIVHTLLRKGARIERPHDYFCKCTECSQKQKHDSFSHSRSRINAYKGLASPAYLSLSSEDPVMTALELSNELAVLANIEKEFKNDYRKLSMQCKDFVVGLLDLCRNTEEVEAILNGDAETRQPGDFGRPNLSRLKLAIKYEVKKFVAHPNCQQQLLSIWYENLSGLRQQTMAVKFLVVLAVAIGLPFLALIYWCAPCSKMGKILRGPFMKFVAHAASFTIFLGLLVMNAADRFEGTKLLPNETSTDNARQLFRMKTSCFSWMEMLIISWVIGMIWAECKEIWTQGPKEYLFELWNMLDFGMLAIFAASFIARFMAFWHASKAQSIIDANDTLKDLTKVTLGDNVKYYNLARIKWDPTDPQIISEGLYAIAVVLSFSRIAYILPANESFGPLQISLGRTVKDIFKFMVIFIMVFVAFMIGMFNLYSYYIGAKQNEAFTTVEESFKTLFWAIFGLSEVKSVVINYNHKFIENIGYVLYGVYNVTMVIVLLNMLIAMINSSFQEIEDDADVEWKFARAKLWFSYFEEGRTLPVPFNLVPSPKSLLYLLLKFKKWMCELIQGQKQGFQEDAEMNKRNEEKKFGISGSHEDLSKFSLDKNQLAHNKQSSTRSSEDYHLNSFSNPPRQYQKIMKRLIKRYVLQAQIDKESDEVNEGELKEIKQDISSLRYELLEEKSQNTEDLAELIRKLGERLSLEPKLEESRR
TRPC6 activator: mouse TRPC6 channel activators, primary screen, cell-based, HEK293, membrane potential dye | 310,000 compounds, 0.13% hits | HEK293-TRPC6 membrane potential dye fluorescence; stronger effect = higher value | B-score at 10 µM | AID 2550, 2010;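 active = B-score of the integrated fluorescence ratio above library mean plus 3 SD, and starting fluorescence ratio within library mean plus 5 SD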;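 also: higher score means more depolarization so channel activation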
TRPC4 spec 2: second check of whether TRPC6 inhibitors also affect mouse TRPC4. 920 compounds, 42% hits. inhibition, % at 10 µM. AID 2776. shares compounds with TRPC6 inh. HEK293 TRPC4/MOR, membrane potential dye fluorescence; channel activated by saturating DAMGO dose;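 active = compounds whose fluorescence signal differed from control wells by over 3 SD, either direction, in both duplicate plates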
TRPC4 spec: mouse TRPC4 modulation by TRPC6 hits, confirmation, selectivity assay for TRPC6 inhibitor project, cell-based, HEK293 TRPC4/mu-opioid, membrane potential dye; activity change, negative = inhibition, % at 10 µM; shares compounds with TRPC6 inh; membrane potential fluorescence; 920 compounds, 61% hits;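 active = rise or fall in signal beyond 3 SD of buffer-only wells in both replicate plates, either sign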;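 also: integrated kinetic ratio of fluorescence range over baseline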
HEK293 MPD ctr 2-1: nonspecific membrane potential effects, parental HEK293, confirmation, counter-screen for TRPC6 inhibitor project, cell-based, second counter screen; parental HEK293 membrane potential dye fluorescence; maximal acetylcholine challenge after compound addition; AID 2779, 2010; shares compounds with TRPC6 inh; signal change vs control, % at 10 µM; 920 compounds, 31% hits;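 active = membrane potential signal moving either way by over 3 SD of the maximum-effect control, in both duplicate plates, meaning non-specific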
HEK293 MPD ctr-1: membrane potential modulation in parental HEK293, confirmation, counter-screen for TRPC6 inhibitor project, cell-based; membrane potential signal change, % at 10 µM; shares compounds with TRPC6 inh; 920 compounds, 60% hits; parental HEK293 membrane potential dye fluorescence;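 active = membrane potential signal shifting up or down by more than 3 SD of buffer-only wells, on both duplicate plates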
HEK293 MPD ctr-2: parental HEK293 membrane potential modulation, confirmation, counter-screen for TRPC6 modulator project, cell-based. shares compounds with TRPC6 inh. membrane potential dye fluorescence. membrane potential signal change, % at 10 µM. 2,400 compounds, 51% hits. AID 488924, 2010;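 active = membrane potential signal moves up or down beyond 5 SD from buffer-only wells, on both duplicate plates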
HEK293 MPD ctr 2-2: second counter-screen for TRPC6 modulators: effect in parental HEK293 cells; inhibition, % at 10 µM; membrane potential dye fluorescence; after compound, maximal acetylcholine stimulation; 2,400 compounds, 14% hits; shares compounds with TRPC6 inh;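 active = membrane potential signal drops by more than 5 SD from the mean control signal, in both duplicate plates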
TRPC4 ctr mod: TRPC4 modulation by TRPC6 hit compounds, confirmation, selectivity assay for TRPC6 modulator project, cell-based, HEK293 TRPC4/mu-opioid, membrane potential dye, mouse; AID 488927, 2010; membrane potential fluorescence; 2,400 compounds, 69% hits; shares compounds with TRPC6 inh; percent change from control (negative = decrease, positive = increase), % at 10 µM;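 active = membrane potential signal moved up or down beyond 5 SD of buffer control wells, in both duplicate plates, actives on both sides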
TRPC4 ctr inh 2: second selectivity test of TRPC6 modulators against mouse TRPC4; inhibition, % at 10 µM; shares compounds with TRPC6 inh; HEK293 TRPC4/mu-opioid, membrane potential dye fluorescence; stimulated with maximal-effect DAMGO; 2,400 compounds, 55% hits;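 active = drop in membrane potential signal beyond 5 SD of the control wells in both duplicate plates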;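 also: TRPC4 counter screen for TRPC6 hits run under conditions tuned for TRPC6 not TRPC4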
TRPC6 inh conf: mouse TRPC6 channel inhibitors, confirmation, HEK293 cells, membrane potential dye, duplicate. shares compounds with TRPC6 inh. ACh-evoked depolarization. inhibition, % at 10 µM. 3,300 compounds, 43% hits. AID 488960, 2010;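 active = fluorescence ratio falls more than 5 SD below the full-stimulation control mean, in both duplicate runs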;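 also: integrated fluorescence ratio of peak minus minimum over baseline after agonist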
TRPC6 act conf: mouse TRPC6 channel activators, confirmation, HEK293 cells, membrane potential dye, duplicate; shares compounds with TRPC6 inh; 2,800 compounds, 11% hits; AID 488961, 2010; activation, % at 10 µM; HEK293-TRPC6 membrane potential dye fluorescence, FDSS;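 active = ratio signal rise beyond 5 SD above unstimulated control wells' mean, seen in both duplicate runs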
Each line names hits and unclear results; the compound was inactive in the other large screens (follow-up assays come after a bar, where shown).

Cc1ccc(S(=O)(=O)N2CCN3CCCC3C2)cc1 (stereo not drawn)	none
Cc1ccc(NC2=C(N3CCOCC3)C(=O)c3ccccc3C2=O)cc1	TRPC6 inh -5.5 | HEK293 MPD ctr-2 inactive | HEK293 MPD ctr 2-2 inactive | TRPC4 ctr mod -31% | TRPC4 ctr inh 2 78% | TRPC6 inh conf inactive | TRPC6 act conf inactive
CCOC(=O)C1CCCN(C(=O)c2cc3c(C)nc4ccccc4c3o2)C1 (stereo not drawn)	TRPC6 inh -6.86 | TRPC4 spec 2 inactive | TRPC4 spec 4.0% | HEK293 MPD ctr 2-1 inactive | HEK293 MPD ctr-1 3.1% | TRPC6 inh conf 61.1% | TRPC6 act conf inactive
COc1ccc(Cl)cc1NC(=O)CNC(c1ccccc1)c1ccccc1	none
CCN(CC)CCCNC(=O)CCC(=O)Nc1ccc2nc(N3CCCCC3)cc(C)c2c1	none
NC(=O)c1ccccc1OC1CCC1	none
COc1ccc(CCN2CC(C(=O)Nc3cc(F)ccc3F)CC2=O)cc1OC (stereo not drawn)	none
O=C(Cn1c(-c2ccccc2)c[n+]2ccsc12)c1ccc(Br)cc1	TRPC4 agonist 86, TRPC6 inh -5.6 | HEK293 MPD ctr-2 -122% | HEK293 MPD ctr 2-2 inactive | TRPC4 ctr mod 60% | TRPC4 ctr inh 2 97% | TRPC6 inh conf inactive | TRPC6 act conf inactive
CCOCCN1CCN(C2c3ccccc3CSc3ccccc32)CC1 (stereo not drawn)	TRPC6 inh -8.3 | TRPC4 spec 2 72% | TRPC4 spec 18% | HEK293 MPD ctr 2-1 inactive | HEK293 MPD ctr-1 9.5% | TRPC6 inh conf inactive
COc1ccc(C(=O)Nc2cccc3c2CCCC3)c(OC)c1	none
NC(=O)CSc1nc2ccccc2c(=O)n1CCc1ccccc1	none
CNC(=S)N/N=C/c1cn(Cc2c(F)cccc2Cl)c2ccccc12	TRPC6 inh -5.3 | HEK293 MPD ctr-2 inactive | HEK293 MPD ctr 2-2 inactive | TRPC4 ctr mod inactive | TRPC4 ctr inh 2 inactive | TRPC6 inh conf inactive
Cn1c(=O)c2c(nc(N3CCOCC3)n2CCSc2ncccn2)n(C)c1=O	TRPC6 inh -5.6 | HEK293 MPD ctr-2 -360% | HEK293 MPD ctr 2-2 inactive | TRPC4 ctr mod -56% | TRPC4 ctr inh 2 inactive | TRPC6 inh conf inactive | TRPC6 act conf inactive
CN1CCN(C(CNC(=O)C(=O)Nc2ccc3c(c2)OCO3)c2ccc(F)cc2)CC1 (stereo not drawn)	TRPC6 inh -6 | HEK293 MPD ctr-2 100% | HEK293 MPD ctr 2-2 inactive | TRPC4 ctr mod 12% | TRPC4 ctr inh 2 inactive | TRPC6 inh conf 39% | TRPC6 act conf inactive
COC(=O)c1c(NC(C)=O)sc2c1CCN(Cc1ccccc1)C2	TRPC6 inh -5.5 | HEK293 MPD ctr-2 -196% | HEK293 MPD ctr 2-2 inactive | TRPC4 ctr mod -34% | TRPC4 ctr inh 2 37% | TRPC6 inh conf inactive | TRPC6 act conf inactive
COC(=O)C(CC(=O)c1ccc(Br)cc1)n1cccn1 (stereo not drawn)	none
CCOC(=O)c1ccc(NS(=O)(=O)c2c(N)[nH]c(=O)[nH]c2=O)cc1	none
CN1CCC=C(C(=O)N2c3ccccc3Sc3ccc(Cl)cc32)C1	TRPC6 inh -5.36 | HEK293 MPD ctr-2 118.0% | HEK293 MPD ctr 2-2 inactive | TRPC4 ctr mod 15.5% | TRPC4 ctr inh 2 38.5% | TRPC6 inh conf 41.0%
COc1ccccc1C(=O)OCC(=O)Nc1ccc(Cl)cn1	none
OCCOCCn1c(-c2ccccc2)nc(=S)c2c1CCCC2	TRPC6 inh -7.69 | HEK293 MPD ctr-2 -321.5% | HEK293 MPD ctr 2-2 86.0% | TRPC4 ctr mod -51.5% | TRPC4 ctr inh 2 53.0% | TRPC6 inh conf 60.5% | TRPC6 act conf inactive
NS(=O)(=O)c1ccc(CCNC(=O)c2ccc([N+](=O)[O-])s2)cc1	none
O=C(CCn1c(=S)oc2ccccc21)Nc1ccccc1Br	none
CCOC(=O)c1cn(CC#N)c2cc(F)c(F)cc2c1=O	none
Oc1c(/C=N/c2ccccn2)sc2ccccc12	TRPC6 inh -9.1 | HEK293 MPD ctr-2 170% | HEK293 MPD ctr 2-2 inactive | TRPC4 ctr mod 30% | TRPC4 ctr inh 2 inactive | TRPC6 inh conf inactive
CCN(CC)CCNC(=O)c1[nH]c2ccc(OCc3ccccc3)cc2c1C	TRPC6 inh -7.5 | HEK293 MPD ctr-2 inactive | HEK293 MPD ctr 2-2 inactive | TRPC4 ctr mod inactive | TRPC4 ctr inh 2 38% | TRPC6 inh conf 55%
